In ChEMBL document CHEMBL1153789, “The methoxylated flavones eupatorin and cirsiliol induce CYP1 enzyme expression in MCF7 cells” (J Nat Prod, 2009):
The source made the active and inactive calls. The rule behind the calls is not given here.

How the values were obtained:
Assay type in all cases: functional, cell-based
MCF7 [1] = assay: Induction of CYP1A1 expression in human MCF7 cells at 0.5 uM to 10 uM after 24 hrs by RT PCR and DNA electrophoresis
MCF7 [2] = assay: Induction of CYP1B1 expression in human MCF7 cells at 10 nM after 24 hrs by 7-ethoxyresorufin-O-deethelase assay
Method in brief: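 MCF7 cells were exposed for 24 h to 0.31, 0.625, 1.25 or 2.5 µM flavone, with 10 nM TCDD as positive control and 0.1% DMSO as negative control. CYP1 activity was read by 7-ethoxyresorufin-O-deethylation (EROD), which is mainly CYP1A1-selective, though CYP1B1 may contribute. The time course used 2.5 µM. Three replicates.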

MCF7 [3] = assay: Antiproliferative activity in human MCF7 cells at 1.5 uM after 96 hrs by MTT assay
MCF7 [4] = assay: Induction of CYP1B1 expression in human MCF7 cells at 1.25 uM after 24 hrs by RT PCR
Method in brief: (§1)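 MCF7 cells treated 24 h (0, 1.25, 2.5, 5 µM; 10 nM TCDD reference); RT-PCR for CYP1A1, CYP1B1 and β-actin, primers per Döhr et al.; band intensities normalized to β-actin, semiquantitative; gels representative of three individual experiments.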

MCF7 [5] = assay: Antiproliferative activity in human MCF7 cells after 96 hrs by MTT assay; settings: MCF7, 96 h
MCF7 [6] = assay: Induction of CYP1B1 expression in human MCF7 cells at 5 uM after 24 hrs by RT PCR; method in brief: as §1
MCF7 [7] = assay: Induction of CYP1A1 expression in human MCF7 cells at 2.5 uM after 24 hrs by RT PCR; method in brief: as §1
MCF7 [8] = assay: Induction of CYP1A1 expression in human MCF7 cells at 5 uM after 24 hrs by RT PCR; method in brief: as §1
MCF7 [9] = assay: Antiproliferative activity in human MCF7 cells after 96 hrs by MTT assay in presence of acacetin
MCF7 [10] = assay: Induction of CYP1A1 expression in human MCF7 cells after 24 hrs by 7-ethoxyresorufin-O-deethelase assay
Method in brief: (§2)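 EROD (7-ethoxyresorufin-O-deethylase) activity in MCF7 cells after 24 h exposure to 0.31, 0.625, 1.25, 2.5 µM flavone; 10 nM TCDD positive control, 0.1% DMSO negative control; three replicates. Read-out reflects mainly CYP1A1, with possible CYP1B1 contribution.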

MCF7 [11] = assay: Induction of CYP1B1 expression in human MCF7 cells after 24 hrs by 7-ethoxyresorufin-O-deethelase assay; method in brief: as §2

For `O=c1c(O)c(-c2ccc(O)c(O)c2)oc2cc(O)cc(O)c12`, which Activity (MCF7 [1]) is on record?
Its Activity is “Active”.

Which Activity (MCF7 [2]) does the source give for `Clc1cc2c(cc1Cl)Oc1cc(Cl)c(Cl)cc1O2` here?
Its Activity is “Active”.

`COc1ccc(-c2cc(=O)c3c(O)cc(O)cc3o2)cc1` was tested. Which Activity (MCF7 [3]) did it give?
The Activity was “inactive”.

For `O=c1c(O)c(-c2ccc(O)cc2)oc2cc(O)cc(O)c12`, which Activity (MCF7 [1]) is on record?
Its Activity is “inactive”.

`COc1cc2oc(-c3ccc(O)c(O)c3)cc(=O)c2c(O)c1OC` [CIRSILIOL] was tested. Which Activity (MCF7 [4]) did it give?
Its Activity is “Active”.

What about the IC25 (MCF7 [5]) of the same compound?
Its IC25 is 0.5 µM.

What about the IC50 (MCF7 [5]) of the same compound?
The IC50 was 8 µM.

And the Activity (MCF7 [6])?
Its Activity is “Active”.

What about the Activity (MCF7 [7]) of the same compound?
The Activity was “Active”.

What about the Activity (MCF7 [8]) of the same compound?
The Activity was “inactive”.

And the IC25 (MCF7 [9]; MCF7, 96 h)?
Its IC25 is 5 µM.

What about the IC50 (MCF7 [9]; MCF7, 96 h) of the same compound?
Its IC50 is 15 µM.

For `COc1ccc(-c2cc(=O)c3c(O)c(OC)c(OC)cc3o2)cc1O` [EUPATORIN], which Activity (MCF7 [10]) is on record?
Its Activity is “Dose-dependent effect”.

What about the IC50 (MCF7 [5]) of the same compound?
The IC50 was 7 µM.

What about the Activity (MCF7 [6]) of the same compound?
The Activity was “Active”.

What about the Activity (MCF7 [11]) of the same compound?
Its Activity is “Dose-dependent effect”.

And the Activity (MCF7 [8])?
Its Activity is “Active”.

And the Activity (MCF7 [9])?
The Activity was “inactive”.
